Experimental data from ChEMBL document CHEMBL1128511, “4-Aza-3-oxo-5 alpha-androst-1-ene-17 beta-N-aryl-carboxamides as dual inhibitors of human type 1 and type 2 steroid 5 alpha-reductases. Dramatic effect of N-aryl substituents on type 1 and type 2 5 alpha-reductase inhibitory potency” (J Med Chem, 1995).
pIC50, pKi: −log10 of the molar value.

Legend:
[1] = biological target: T1, 3-oxo-5-alpha-steroid 4-dehydrogenase 2 (Homo sapiens, UniProt P31213); test: Inhibition of recombinant human Steroid 5-alpha-reductase type 2
T1 sequence (P31213 whole entry): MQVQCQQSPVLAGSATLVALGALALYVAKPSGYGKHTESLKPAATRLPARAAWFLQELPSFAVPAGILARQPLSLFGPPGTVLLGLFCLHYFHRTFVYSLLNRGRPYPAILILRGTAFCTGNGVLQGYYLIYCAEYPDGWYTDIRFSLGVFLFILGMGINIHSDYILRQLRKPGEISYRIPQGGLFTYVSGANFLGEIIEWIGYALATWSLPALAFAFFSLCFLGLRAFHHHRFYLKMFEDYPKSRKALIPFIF
Procedure, shortened: (§1)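 Baculovirus-expressed recombinant human type 1 or type 2 5α-reductase; cofactor and inhibitor preincubated with the enzyme before testosterone is added. Fixed-time assay following conversion of testosterone to DHT with and without inhibitor. The IC50 is the nM concentration giving 50% inhibition of DHT formation.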

[2] = biological target: T2, 3-oxo-5-alpha-steroid 4-dehydrogenase 1 (Homo sapiens, UniProt P18405); test: Inhibition of recombinant human Steroid 5-alpha-reductase type I; procedure, shortened: as §1
T2 sequence (P18405 whole entry): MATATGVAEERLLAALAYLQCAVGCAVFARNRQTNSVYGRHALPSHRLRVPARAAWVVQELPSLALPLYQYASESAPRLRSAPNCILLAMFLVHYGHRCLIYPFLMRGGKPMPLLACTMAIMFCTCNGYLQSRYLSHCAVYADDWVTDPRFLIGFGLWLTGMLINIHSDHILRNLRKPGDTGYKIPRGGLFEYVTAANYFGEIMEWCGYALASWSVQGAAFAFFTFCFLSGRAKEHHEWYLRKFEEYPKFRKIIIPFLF

[3] = Kinetic Parameter k3/k1 for Inhibition of Type-2 5-alpha-reductase
Procedure, shortened: (§2)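 Baculovirus-expressed recombinant human type 1 or type 2 5α-reductase; conversion of testosterone to DHT followed over time with and without inhibitor under standard conditions. Second-order rate constants obtained by fitting progress data to the integrated first-order rate equation for time-dependent inhibition.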

[4] = Kinetic Parameter Ki for Inhibition of Type 1 5-alpha-reductase
[5] = Kinetic Parameter Ki for Inhibition of Type-2 5-alpha-reductase
[6] = Kinetic Parameter k3/k1 for Inhibition of Type 1 5-alpha-reductase; procedure, shortened: as §2

For `Cc1ccccc1NC(=O)C1CCC2C3CCC4NC(=O)C=C[C@]4(C)C3CC[C@]12C` (stereo not given in full), the pIC50 [1] was over 10.00 and the pIC50 [2] was 7.52.
Work on `C[C@]12C=CC(=O)NC1CCC1C2CC[C@]2(C)C(C(=O)Nc3cccc4ccccc34)CCC12` (stereo not given in full) yielded a pIC50 [1] of 9.70, a k3/k1 [3] of 2100000 M⁻¹ s⁻¹ and a pKi [4] of 7.15. The pKi [5] was 9.30 and the pIC50 [2] was 8.09.
For `C[C@]12C=CC(=O)NC1CCC1C2CC[C@]2(C)C(C(=O)Nc3ccc4ccccc4c3)CCC12` (stereo not given in full), the pIC50 [1] was 9.70 and the pIC50 [2] was 7.76.
In the case of `C[C@]12C=CC(=O)NC1CCC1C2CC[C@]2(C)C(C(=O)Nc3ccccc3Cl)CCC12` (stereo not given in full), the pIC50 [1] was over 10.00 and the pIC50 [2] was 7.84.
Work on `Cc1cccc(NC(=O)C2CCC3C4CCC5NC(=O)C=C[C@]5(C)C4CC[C@]23C)c1` (stereo not given in full) yielded a pIC50 [1] of 9.52 and a pIC50 [2] of 7.61.
Molecule `Cc1cccc(C)c1NC(=O)C1CCC2C3CCC4NC(=O)C=C[C@]4(C)C3CC[C@]12C` (stereo not given in full) has a pIC50 [1] of over 9.00 and a pIC50 [2] of 7.85.
`COc1ccccc1NC(=O)C1CCC2C3CCC4NC(=O)C=C[C@]4(C)C3CC[C@]12C` (stereo not given in full) showed a pIC50 [1] of over 9.00 and a pIC50 [2] of 7.96.
`C[C@]12C=CC(=O)NC1CCC1C2CC[C@]2(C)C(C(=O)Nc3cc(C(F)(F)F)ccc3C(F)(F)F)CCC12` (stereo not given in full) gave a pIC50 [1] of over 10.00, a k3/ki [3] of 7000000 M⁻¹ s⁻¹ and a pKi [4] of 8.62. The pKi [5] was 9.30, the k3/ki [6] was 270000 M⁻¹ s⁻¹ and the pIC50 [2] was 8.24.
`C[C@]12C=CC(=O)NC1CCC1C2CC[C@]2(C)C(C(=O)Nc3ccccc3N)CCC12` (stereo not given in full) showed a pIC50 [1] of over 9.00 and a pIC50 [2] of 6.89.
Work on `C[C@]12C=CC(=O)NC1CCC1C2CC[C@]2(C)C(C(=O)Nc3cccc(Cl)c3)CCC12` (stereo not given in full) yielded a pIC50 [1] of 10.00 and a pIC50 [2] of 7.74.
Work on `COc1cccc(NC(=O)C2CCC3C4CCC5NC(=O)C=C[C@]5(C)C4CC[C@]23C)c1` (stereo not given in full) yielded a pIC50 [1] of over 9.00 and a pIC50 [2] of 7.72.
`C[C@]12C=CC(=O)NC1CCC1C2CC[C@]2(C)C(C(=O)Nc3cccc(N)c3)CCC12` (stereo not given in full) gave a pIC50 [1] of over 9.00 and a pIC50 [2] of 7.03.
Molecule `C[C@]12C=CC(=O)NC1CCC1C2CC[C@]2(C)C(C(=O)Nc3ccc(-c4ccccc4)cc3)CCC12` (stereo not given in full) has a pIC50 [1] of 8.66 and a pIC50 [2] of 7.46.
With `C[C@]12C=CC(=O)NC1CCC1C2CC[C@]2(C)C(C(=O)Nc3ccc(Cl)cc3)CCC12` (stereo not given in full) the pIC50 [1] was 9.70 and the pIC50 [2] was 8.17.
In the case of `C[C@]12C=CC(=O)NC1CCC1C2CC[C@]2(C)C(C(=O)Nc3ccccc3O)CCC12` (stereo not given in full), the pIC50 [1] was over 9.00 and the pIC50 [2] was 7.89.
`C[C@]12C=CC(=O)NC1CCC1C2CC[C@]2(C)C(C(=O)Nc3cccc(O)c3)CCC12` (stereo not given in full) showed a pIC50 [1] of over 9.00 and a pIC50 [2] of 7.28.
Work on `C[C@]12C=CC(=O)NC1CCC1C2CC[C@]2(C)C(C(=O)Nc3ccc(C(=O)c4ccccc4)cc3)CCC12` (stereo not given in full) yielded a pIC50 [1] of 8.80 and a pIC50 [2] of 7.72.
`C[C@]12C=CC(=O)NC1CCC1C2CC[C@]2(C)C(C(=O)Nc3ccccc3C(F)(F)F)CCC12` (stereo not given in full) gave a pIC50 [1] of over 10.00, a k3/ki [3] of 9700000 M⁻¹ s⁻¹ and a pKi [4] of 7.92. For the same molecule, the pKi [5] was 8.89, the k3/ki [6] was 35000 M⁻¹ s⁻¹ and the pIC50 [2] was 8.25.
Work on `C[C@]12C=CC(=O)NC1CCC1C2CC[C@]2(C)C(C(=O)Nc3cccc(Br)c3)CCC12` (stereo not given in full) yielded a pIC50 [1] of 9.70 and a pIC50 [2] of 7.69.
`C[C@]12C=CC(=O)NC1CCC1C2CC[C@]2(C)C(C(=O)Nc3ccccc3-c3ccccc3)CCC12` (stereo not given in full) gave a pIC50 [1] of over 10.00 and a pIC50 [2] of 7.42.
Work on `CN(C(=O)C1CCC2C3CCC4NC(=O)C=C[C@]4(C)C3CC[C@]12C)c1ccccc1` (stereo not given in full) yielded a pIC50 [1] of 7.61 and a pIC50 [2] of 6.46.
Molecule `C[C@]12C=CC(=O)NC1CCC1C2CC[C@]2(C)C(C(=O)Nc3ccccc3F)CCC12` (stereo not given in full) has a pIC50 [1] of over 10.00 and a pIC50 [2] of 8.10.
For `C[C@]12C=CC(=O)NC1CCC1C2CC[C@]2(C)C(C(=O)N(c3ccccc3)c3ccccc3)CCC12` (stereo not given in full), the pIC50 [1] was 7.60 and the pIC50 [2] was under 6.00.
Work on `C[C@]12C=CC(=O)NC1CCC1C2CC[C@]2(C)C(C(=O)Nc3ccc(F)cc3)CCC12` (stereo not given in full) yielded a pIC50 [1] of 9.70 and a pIC50 [2] of 7.65.
Molecule `CCN(C(=O)C1CCC2C3CCC4NC(=O)C=C[C@]4(C)C3CC[C@]12C)c1ccccc1` (stereo not given in full) has a pIC50 [1] of 8.10 and a pIC50 [2] of 6.21.
Molecule `Cc1ccc(NC(=O)C2CCC3C4CCC5NC(=O)C=C[C@]5(C)C4CC[C@]23C)cc1` (stereo not given in full) has a pIC50 [1] of 10.00 and a pIC50 [2] of 7.76.
With `C[C@]12C=CC(=O)NC1CCC1C2CC[C@]2(C)C(C(=O)Nc3cccc(-c4ccccc4)c3)CCC12` (stereo not given in full) the pIC50 [1] was over 10.00, the k3/ki [3] was 5000000 M⁻¹ s⁻¹ and the pKi [4] was 7.62. For the same molecule, the pKi [5] was 8.85, the k3/ki [6] was 51000 M⁻¹ s⁻¹ and the pIC50 [2] was 7.85.
In the case of `C[C@]12C=CC(=O)NC1CCC1C2CC[C@]2(C)C(C(=O)Nc3cccc(C(=O)c4ccccc4)c3)CCC12` (stereo not given in full), the pIC50 [1] was over 9.00 and the pIC50 [2] was 7.92.
`C[C@]12C=CC(=O)NC1CCC1C2CC[C@]2(C)C(C(=O)Nc3ccc(C(F)(F)F)cc3)CCC12` (stereo not given in full) gave a pIC50 [1] of 9.40 and a pIC50 [2] of 7.68.
`C[C@]12C=CC(=O)NC1CCC1C2CC[C@]2(C)C(C(=O)Nc3cccc(F)c3)CCC12` (stereo not given in full) gave a pIC50 [1] of 9.70 and a pIC50 [2] of 7.64.
For `C[C@]12C=CC(=O)NC1CCC1C2CC[C@]2(C)C(C(=O)Nc3ccccc3)CCC12` (stereo not given in full), the pIC50 [1] was 9.70, the k3/ki [3] was 1700000 M⁻¹ s⁻¹ and the pKi [4] was 6.64. It also gave a pKi [5] of 8.77, a k3/ki [6] of 3900 M⁻¹ s⁻¹ and a pIC50 [2] of 7.70.
For `C[C@]12C=CC(=O)NC1CCC1C2CC[C@]2(C)C(C(=O)Nc3ccc(O)cc3)CCC12` (stereo not given in full), the pIC50 [1] was over 9.00 and the pIC50 [2] was 7.13.
Molecule `C[C@]12C=CC(=O)NC1CCC1C2CC[C@]2(C)C(C(=O)Nc3ccccc3C(=O)c3ccccc3)CCC12` (stereo not given in full) has a pIC50 [1] of over 9.00 and a pIC50 [2] of 7.54.
With `C[C@]12C=CC(=O)NC1CCC1C2CC[C@]2(C)C(C(=O)N3CCCCc4ccccc43)CCC12` (stereo not given in full) the pIC50 [1] was 7.99 and the pIC50 [2] was 6.23.
For `C[C@]12C=CC(=O)NC1CCC1C2CC[C@]2(C)C(C(=O)N3CCCc4ccccc43)CCC12` (stereo not given in full), the pIC50 [1] was 8.85 and the pIC50 [2] was 6.81.
In the case of `COc1ccc(NC(=O)C2CCC3C4CCC5NC(=O)C=C[C@]5(C)C4CC[C@]23C)cc1` (stereo not given in full), the pIC50 [1] was over 9.00 and the pIC50 [2] was 7.59.
In the case of `C[C@]12C=CC(=O)NC1CCC1C2CC[C@]2(C)C(C(=O)Nc3cccc(C(F)(F)F)c3)CCC12` (stereo not given in full), the pIC50 [1] was 10.00 and the pIC50 [2] was 7.90.
`C[C@]12C=CC(=O)NC1CCC1C2CC[C@]2(C)C(C(=O)Nc3ccc(N)cc3)CCC12` (stereo not given in full) gave a pIC50 [1] of over 9.00 and a pIC50 [2] of 6.92.
